A word on the IC50: it is the point on the concentration scale where inhibition reaches its midpoint. Read a low IC50 as higher potency. By inhibition is commonly meant the relative decrease from the control value, in per cent.

Experimental findings from ChEMBL document CHEMBL3616436, “Synthesis, cytotoxicity and antimicrobial activity of thiourea derivatives incorporating 3-(trifluoromethyl)phenyl moiety” (Eur J Med Chem, 2015) are described below.

In brackets after ≈: the same amount, converted by molar mass. Activity calls are given as the source filed them. No cut-off for these calls is given here.

Data set [1] concerns Staphylococcus epidermidis. Briefly: Inhibition of biofilm formation in Staphylococcus epidermidis 23/04 after 24 hrs using MTT staining by spectrophotometer analysis. Format: functional, organism-based. The conditions noted are these: 23/04, 24 h.
Data set [2] is described as follows: Cytotoxicity against human HaCaT cells assessed as cell viability at 16 uM after 24 hrs by MTT assay relative to control. Particulars: read-out: Activity. Format: cell-based. The essentials: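 HaCaT keratinocytes, 2.5x10^4 cells/well, in DMEM with 2% FBS, exposed 24 h to 16 µM compound, then 2 h with 0.5 mg/ml MTT; formazan dissolved in 0.04 M HCl/isopropanol, A570; viability as % of untreated control absorbance; three independent experiments in triplicate.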

For data set [3], the target named is T1, DNA topoisomerase 4 (Staphylococcus epidermidis) (UniProt Q5HPI6+Q5HPI5). Briefly: Inhibition of decatenation activity of DNA topoisomerase 4 in Staphylococcus epidermidis ATCC 12228 using kDNA as substrate at 1 to 4 ug/ml after 1 hr using ethidium bromide staining by agarose gel electrophoresis. Format: protein assay.
The target of data set [4] is T1, DNA topoisomerase 4 (Staphylococcus epidermidis). Kind of data set: Inhibition of decatenation activity of DNA topoisomerase 4 in Staphylococcus epidermidis ATCC 12228 using kDNA as substrate at 32 ug/ml after 1 hr using ethidium bromide staining by agarose gel electrophoresis. In kind it is protein assay.
Data set [5] concerns the target T2, Topoisomerase IV (Staphylococcus aureus) (UniProt P0C1U9+P0C1S7). Briefly: Inhibition of decatenation activity of DNA topoisomerase 4 in hospital methicillin-resistant Staphylococcus aureus 522/11 using kDNA as substrate at 1 to 4 ug/ml after 1 hr using ethidium bromide staining by agarose gel electrophoresis. In kind it is protein-complex assay.
For data set [6], the target named is T2, Topoisomerase IV (Staphylococcus aureus). Briefly: Inhibition of decatenation activity of DNA topoisomerase 4 in hospital methicillin-resistant Staphylococcus aureus 573/11 using kDNA as substrate at 32 ug/ml after 1 hr using ethidium bromide staining by agarose gel electrophoresis. Format: protein-complex assay.
For data set [7] the target is unchanged. Kind of data set: Inhibition of decatenation activity of DNA topoisomerase 4 in hospital methicillin-resistant Staphylococcus aureus 81/05 using kDNA as substrate at 1 to 4 ug/ml after 1 hr using ethidium bromide staining by agarose gel electrophoresis. Format: protein-complex assay.
Data set [8] has the same target. Kind of data set: Inhibition of decatenation activity of DNA topoisomerase 4 in Staphylococcus aureus ATCC 25923 using kDNA as substrate at 32 ug/ml after 1 hr using ethidium bromide staining by agarose gel electrophoresis. Format: protein-complex assay. In short, it runs like this: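 Kit-supplied S. aureus topoisomerase IV, 1 U, with 200 ng kDNA in the supplied assay buffer. Reactions ran 30 min at 37 °C with compound at 1, 4 or 32 µg/ml. They were stopped with STEB and extracted with chloroform/isoamyl alcohol (24:1). Products were run on 1% agarose in TAE for 1 h at 120 V and visualised with ethidium bromide under UV. Controls were no-enzyme, no-compound and ±DMSO.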

Data set [9] relates to Staphylococcus epidermidis. Briefly: Inhibition of biofilm formation in Staphylococcus epidermidis […]/[…] at 8 ug/ml after 24 hrs using MTT staining by spectrophotometer analysis. In kind it is functional. The conditions noted are these: 16/04, 24 h.
Data set [10] relates to Staphylococcus epidermidis. Briefly: Inhibition of biofilm formation in Staphylococcus epidermidis 31/04 at 8 ug/ml after 24 hrs using MTT staining by spectrophotometer analysis. Format: functional. The conditions noted are these: 31/04, 24 h. The essentials: (§1)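 Methicillin-resistant hospital isolates or ATCC strains of S. epidermidis were grown overnight in tryptone soy broth with 0.5% glucose. Inoculum of 10^7 CFU/mL was mixed 1:1 with compound in TSB-glucose and incubated 24 h at 37 °C. Non-adherent cells were washed off with PBS, and wells were stained with MTT (0.5% in PBS) for 2 h at 37 °C. Stain was solubilized in DMSO/glycine buffer and read at A554. Inhibition is relative to drug-free control; quadruplicates.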

Data set [11] relates to Staphylococcus epidermidis. Briefly: Inhibition of biofilm formation in Staphylococcus epidermidis ATCC 35984 after 24 hrs using MTT staining by spectrophotometer analysis. Format: functional, organism-based. The conditions noted are these: ATCC 35984, 24 h. The essentials: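 Biofilm was grown for 24 h at 37 °C in TSB with 0.5% glucose from 10^7 CFU/mL inoculum, mixed 1:1 with compound. Final concentrations were 0.125–4 or 0.25–8 µg/ml. Wells were PBS-washed and MTT-stained for 2 h at 37 °C, solubilized in DMSO/glycine buffer and read at 554 nm. IC50 (50% inhibition of biofilm formation) was taken from the dose-response curve; quadruplicates.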

Data set [12] concerns the target T2, Topoisomerase IV (Staphylococcus aureus). Briefly: Inhibition of decatenation activity of DNA topoisomerase 4 in Staphylococcus aureus ATCC 29213 using kDNA as substrate at 32 ug/ml […] using ethidium bromide staining by agarose gel electrophoresis. Format: protein-complex assay.
Data set [13] shares this target. Briefly: Inhibition of decatenation activity of DNA topoisomerase 4 in hospital methicillin-resistant Staphylococcus aureus 522/11 using kDNA as substrate at 32 ug/ml after 1 hr using ethidium bromide staining by agarose gel electrophoresis. In kind it is protein-complex assay.
Data set [14] relates to Staphylococcus epidermidis. Briefly: Inhibition of biofilm formation in Staphylococcus epidermidis […]/[…] after 24 hrs using MTT staining by spectrophotometer analysis. In kind it is functional, organism-based. Particulars: 16/04, 24 h.
Data set [15] deals with Staphylococcus epidermidis. Kind of data set: Inhibition of biofilm formation in Staphylococcus epidermidis 151/04 after 24 hrs using MTT staining by spectrophotometer analysis. In kind it is functional, organism-based. Particulars: 151/04, 24 h.
For data set [16], the target named is T2, Topoisomerase IV (Staphylococcus aureus). Briefly: Inhibition of decatenation activity of DNA topoisomerase 4 in hospital methicillin-resistant Staphylococcus aureus 80/05 using kDNA as substrate at 32 ug/ml after 1 hr using ethidium bromide staining by agarose gel electrophoresis. In kind it is protein-complex assay.
Data set [17] has as its system Staphylococcus epidermidis. Briefly: Inhibition of biofilm formation in Staphylococcus epidermidis ATCC 35984 at 4 ug/ml after 24 hrs using MTT staining by spectrophotometer analysis. Particulars: ATCC 35984, 24 h. Format: functional. In short, it runs like this: as §1
In data set [18] the target is T2, Topoisomerase IV (Staphylococcus aureus). Kind of data set: Inhibition of decatenation activity of DNA topoisomerase 4 in hospital methicillin-resistant Staphylococcus aureus 79/05 using kDNA as substrate at 1 to 4 ug/ml after 1 hr using ethidium bromide staining by agarose gel electrophoresis. Format: protein-complex assay.
In data set [19] the test system is Staphylococcus epidermidis. Kind of data set: Inhibition of biofilm formation in Staphylococcus epidermidis 24/04 at 8 ug/ml after 24 hrs using MTT staining by spectrophotometer analysis. Format: functional. Particulars: 24/04, 24 h.
Data set [20] deals with Staphylococcus epidermidis. Briefly: Inhibition of biofilm formation in Staphylococcus epidermidis 76/04 at 8 ug/ml after 24 hrs using MTT staining by spectrophotometer analysis. In kind it is functional. Particulars: 76/04, 24 h. The essentials:
as §1

Data set [21] concerns the target T1, DNA topoisomerase 4 (Staphylococcus epidermidis). Kind of data set: Inhibition of decatenation activity of DNA topoisomerase 4 in hospital methicillin-resistant Staphylococcus epidermidis 63/04 using kDNA as substrate at 1 to 4 ug/ml after 1 hr using ethidium bromide staining by agarose gel electrophoresis. In kind it is protein assay.
Data set [22] shares this target. Kind of data set: Inhibition of decatenation activity of DNA topoisomerase 4 in hospital methicillin-resistant Staphylococcus epidermidis 23/04 using kDNA as substrate at 1 to 4 ug/ml after 1 hr using ethidium bromide staining by agarose gel electrophoresis. Format: protein assay.
In data set [23] the target is T2, Topoisomerase IV (Staphylococcus aureus). Kind of data set: Inhibition of decatenation activity of DNA topoisomerase 4 in hospital methicillin-resistant Staphylococcus aureus 54/05 using kDNA as substrate at 1 to 4 ug/ml after 1 hr using ethidium bromide staining by agarose gel electrophoresis. In kind it is protein-complex assay.
Data set [24] has as its system Staphylococcus epidermidis. Kind of data set: Inhibition of biofilm formation in Staphylococcus epidermidis 62/04 at 8 ug/ml after 24 hrs using MTT staining by spectrophotometer analysis. In kind it is functional. The conditions noted are these: 62/04, 24 h. In short, it runs like this: as §1

T1 sequence (Q5HPI5 whole entry, looked up): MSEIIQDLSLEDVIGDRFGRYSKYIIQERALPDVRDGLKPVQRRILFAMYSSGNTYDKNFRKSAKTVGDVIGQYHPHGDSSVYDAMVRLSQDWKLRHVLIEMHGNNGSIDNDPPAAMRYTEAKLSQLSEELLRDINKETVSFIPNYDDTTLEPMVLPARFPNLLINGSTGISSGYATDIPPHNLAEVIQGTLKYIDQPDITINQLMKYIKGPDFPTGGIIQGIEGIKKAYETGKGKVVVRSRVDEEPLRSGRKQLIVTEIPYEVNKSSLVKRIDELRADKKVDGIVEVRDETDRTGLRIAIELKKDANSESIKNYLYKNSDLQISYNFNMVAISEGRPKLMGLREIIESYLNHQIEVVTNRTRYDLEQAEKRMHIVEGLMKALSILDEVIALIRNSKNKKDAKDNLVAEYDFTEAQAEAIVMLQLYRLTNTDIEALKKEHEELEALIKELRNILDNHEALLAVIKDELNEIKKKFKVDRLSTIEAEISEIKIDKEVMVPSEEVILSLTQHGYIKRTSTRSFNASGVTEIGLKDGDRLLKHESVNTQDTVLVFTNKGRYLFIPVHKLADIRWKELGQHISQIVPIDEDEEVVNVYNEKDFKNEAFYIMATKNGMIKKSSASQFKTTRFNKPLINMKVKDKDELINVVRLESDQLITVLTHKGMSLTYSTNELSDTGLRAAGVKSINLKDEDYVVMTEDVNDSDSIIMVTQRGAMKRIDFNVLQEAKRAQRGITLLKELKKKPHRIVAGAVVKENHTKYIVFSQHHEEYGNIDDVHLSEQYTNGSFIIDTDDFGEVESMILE
T1 sequence (Q5HPI6 whole entry, looked up): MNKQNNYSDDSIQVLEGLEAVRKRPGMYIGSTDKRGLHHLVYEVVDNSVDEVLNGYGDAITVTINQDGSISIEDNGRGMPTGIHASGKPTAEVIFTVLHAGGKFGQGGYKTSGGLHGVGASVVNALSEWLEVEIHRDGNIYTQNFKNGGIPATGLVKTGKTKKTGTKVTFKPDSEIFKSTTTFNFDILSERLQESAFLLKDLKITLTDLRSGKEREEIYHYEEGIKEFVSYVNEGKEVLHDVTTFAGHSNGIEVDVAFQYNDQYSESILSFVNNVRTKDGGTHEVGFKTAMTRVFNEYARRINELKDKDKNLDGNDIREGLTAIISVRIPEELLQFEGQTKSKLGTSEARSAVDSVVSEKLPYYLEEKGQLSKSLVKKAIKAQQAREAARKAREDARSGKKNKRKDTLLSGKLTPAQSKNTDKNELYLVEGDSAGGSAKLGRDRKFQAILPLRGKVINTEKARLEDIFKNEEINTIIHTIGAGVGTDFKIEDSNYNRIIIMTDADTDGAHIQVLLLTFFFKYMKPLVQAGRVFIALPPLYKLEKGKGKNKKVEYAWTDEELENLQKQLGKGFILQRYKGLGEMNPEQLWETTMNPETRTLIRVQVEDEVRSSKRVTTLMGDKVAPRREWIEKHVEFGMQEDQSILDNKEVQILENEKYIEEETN

Turning to `FC(F)(F)c1cccc(NC(=S)Nc2cccc(Br)c2)c1`, the IC50 was determined as 3.13 µg/mL (≈ 8.34 µM) in data set [1], 3.84 µg/mL (≈ 10.2 µM) in data set [11], 3.91 µg/mL (≈ 10.4 µM) in data set [14] and 2.34 µg/mL (≈ 6.24 µM) in data set [15]. Moreover, in data set [2], the viability at 24 h, 16 µM was 91%. Besides, the inhibition entry in data set [3], in data set [4], in data set [5], in [6], in data set [7] and in data set [8] was “Active” in each case. Moreover, the inhibition result in data set [12], in [13], in data set [16], in data set [18], in [21] and in data set [22] was “Active” throughout. Further, the inhibition entry in data set [23] was “Active”. Moreover, the inhibition at 8 µg/mL was 70% in data set [9]; 70% in [10]; 70% in data set [19]; 70% in data set [20]; 80% in data set [24]. Also, the inhibition at 4 µg/mL in data set [17] was 46.8%.

On to `O=C(O)c1cn(C2CC2)c2cc(N3CCNCC3)c(F)cc2c1=O` [CIPROFLOXACIN], for which the IC50 in [1] amounted to 42.8 µg/mL (≈ 129 µM); in data set [11], 11.6 µg/mL (≈ 35 µM); in data set [14] it was 6.81 µg/mL (≈ 20.6 µM); in data set [15], 13.1 µg/mL (≈ 39.5 µM). Also, the inhibition entry in [3], in data set [4], in [5], in data set [6], in data set [7] and in [8] was “Active” throughout. In addition, the inhibition entry in data set [12], in data set [13], in data set [16], in data set [18], in [21] and in data set [22] was “Active” in each case. Besides, the inhibition entry in data set [23] is “Active”. The molecule further yielded an inhibition at 4 µg/mL in data set [17] of 45.4%.

Turning to `Fc1ccc(NC(=S)Nc2cccc(C(F)(F)F)c2)cc1Cl`, the IC50 in [1] was 2.01 µg/mL (≈ 5.76 µM); in [11], 1.37 µg/mL (≈ 3.93 µM); in data set [14], 1.35 µg/mL (≈ 3.87 µM). In data set [2], the viability at 24 h, 16 µM stood at 89.8%. The inhibition result in [3], in data set [4], in [5], in data set [6], in data set [7] and in data set [8] was “Active” throughout. The inhibition result in data set [12], in [13], in [16], in data set [18], in data set [21] and in data set [22] was “Active” in each case. In addition, the inhibition entry in data set [23] was “Active”. The inhibition at 8 µg/mL in data set [9], in [10], in [19], in data set [20] and in data set [24] was 40% in each case. Further, the inhibition at 4 µg/mL in data set [17] came to 84%.
